Test results from ChEMBL document CHEMBL5705892, “MK-2206, an allosteric Akt inhibitor, enhances antitumor efficacy by standard chemotherapeutic agents or molecular targeted drugs in vitro and in vivo” (Mol Cancer Ther, 2010).
Calls of active or inactive are those of the source. No cut-off for these calls is given here.

What was measured:
[1] = target: RAC-alpha serine/threonine-protein kinase (Homo sapiens) (UniProt P31749); experiment: Inhibition of AKT in human A-431 cells assessed as reduction in AKT phosphorylation at S473 residue at 5 umol/L measured after 5 hrs in presence of erlotinib by Western blot analysis; format: cell-based; details: dose 5.0 µmol/L
Sequence of RAC-alpha serine/threonine-protein kinase (Homo sapiens) (P31749 whole entry): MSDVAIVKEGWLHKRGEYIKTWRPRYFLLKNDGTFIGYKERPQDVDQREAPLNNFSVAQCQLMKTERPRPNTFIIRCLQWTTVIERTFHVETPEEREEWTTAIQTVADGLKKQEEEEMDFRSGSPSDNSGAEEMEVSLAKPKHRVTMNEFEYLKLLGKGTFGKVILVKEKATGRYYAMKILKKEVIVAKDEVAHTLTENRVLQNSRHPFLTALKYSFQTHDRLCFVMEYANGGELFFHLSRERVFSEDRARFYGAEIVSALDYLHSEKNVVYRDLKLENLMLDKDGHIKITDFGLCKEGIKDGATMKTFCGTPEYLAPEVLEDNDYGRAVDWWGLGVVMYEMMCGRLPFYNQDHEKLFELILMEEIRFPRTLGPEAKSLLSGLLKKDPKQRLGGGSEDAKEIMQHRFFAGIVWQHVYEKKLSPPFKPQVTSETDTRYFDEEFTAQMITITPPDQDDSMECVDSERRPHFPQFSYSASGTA
Summary of the method: (§1)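 Cells were lysed in Tris-HCl pH 7.5, 150 mM NaCl, 1% Triton X-100 with protease and phosphatase inhibitors. Lysates were run on SDS-PAGE, transferred to nitrocellulose and probed with phospho-specific antibodies.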

[2] = target: RAC-alpha serine/threonine-protein kinase (Homo sapiens) (UniProt P31749); experiment: Inhibition of AKT in human HCC827 cells assessed as reduction in AKT phosphorylation at S473 residue at 5 umol/L measured after 5 hrs in presence of erlotinib by Western blot analysis; format: cell-based; details: dose 5.0 µmol/L
NCI-N87 [3] = experiment: Synergistic antiproliferative activity against human NCI-N87 cells assessed as combination index at ED75 treated 24 hrs prior to lapatinib and measured after 72 hrs by celltiter-glo assay; format: functional; details: time 96 hrs
SK-BR-3 [4] = experiment: Synergistic antiproliferative activity against human SK-BR-3 cells assessed as combination index at ED50 treated 24 hrs prior to lapatinib and measured after 72 hrs by celltiter-glo assay; format: functional; details: time 96 hrs
A2780 [5] = experiment: Induction of apoptosis in carboplatin pretreated human A2780 cells assessed as increase in caspase-3/7 activity measured after 24 hrs by caspase-glo 3/7 assay; format: functional, cell-based; details: dose 0.0625-1 µM
PC-3 = experiment: Antitumor activity against human PC-3 cells xenografted in CD1 nude mouse assessed as tumor growth inhibition at 120 mg/kg, po administered 3 times per week for 2 weeks starting 24 hrs post docetaxel treatment and measured during compound dosing by caliper method; format: functional, organism-based
Summary of the method: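 Male CD1-nude mice received s.c. PC-3 cells and were treated from day 25 after implant, at 0.2 cm³, n = 5. Docetaxel (0.73% ethanol in saline) was given at 5 mg/kg i.v. on day 0. MK-2206 (30% Captisol) was given at 120 mg/kg po on days 1, 3, 5, 8, 10, 12. Caliper volume twice weekly.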

NCI-H1703 = experiment: Induction of apoptosis in human NCI-H1703 cells assessed as fold induction of capsase-3/7 activity measured after 24 to 48 hrs in presence of gemcitabine by caspase-glo 3/7 assay; format: functional; details: time 24-48 hrs
NCI-N87 [6] = experiment: Synergistic antiproliferative activity against human NCI-N87 cells assessed as combination index at ED75 measured after 96 hrs in presence of lapatinib by celltiter-glo assay; format: functional
MCF7 [7] = experiment: Synergistic antiproliferative activity against human MCF7 cells assessed as combination index at ED50 measured after 72 hrs in presence of docetaxel by celltiter-glo assay; format: functional
Summary of the method: (§2)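 Cells grown in RPMI 1640 with 10% heat-inactivated FBS at 37°C, 5% CO₂. Seeded at 2 to 3 × 10³ per well; drugs added 24 h later. […] Viability read as cellular ATP by CellTiter-Glo. CI calculated by Chou–Talalay from median-effect plots at ED50, ED75 and ED90.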

HCC1954 [8] = experiment: Synergistic antiproliferative activity against lapatinib pretreated human HCC1954 cells assessed as combination index at ED75 measured after 72 hrs by celltiter-glo assay; format: functional
SK-OV-3 [9] = experiment: Synergistic antiproliferative activity against human SK-OV-3 cells assessed as combination index at ED75 measured after 72 hrs in presence of lapatinib by celltiter-glo assay; format: functional
UMC-11 = experiment: Induction of apoptosis in human UMC-11 cells assessed as fold induction of capsase-3/7 activity measured after 24 to 48 hrs in presence of carboplatin by caspase-glo 3/7 assay; format: functional; details: time 24-48 hrs
SK-BR-3 [10] = experiment: Synergistic antiproliferative activity against human SK-BR-3 cells assessed as combination index at ED90 measured after 72 hrs in presence of docetaxel by celltiter-glo assay; format: functional
[11] = target: RAC-alpha serine/threonine-protein kinase (Homo sapiens) (UniProt P31749); experiment: Inhibition of AKT in human HCC827 cells assessed as reduction in AKT phosphorylation at S473 residue at 5 umol/L measured after 5 hrs by Western blot analysis; format: cell-based; details: dose 5.0 µmol/L
SK-OV-3 [12] = experiment: Synergistic antiproliferative activity against human SK-OV-3 cells assessed as combination index at ED75 measured after 96 hrs in presence of lapatinib by celltiter-glo assay; format: functional
[13] = target: RAC-alpha serine/threonine-protein kinase (Homo sapiens) (UniProt P31749); experiment: Inhibition of AKT in human A-431 cells assessed as reduction in PRAS40 phosphorylation at T246 residue at 5 umol/L measured after 5 hrs in presence of erlotinib by Western blot analysis; format: cell-based; details: dose 5.0 µmol/L; summary of the method: as §1
A2780 [14] = experiment: Cell cycle arrest in human A2780 cells assessed as increase in accumulation of cells at sub-G1 phase measured after 72 hrs in presence of camptothecin by propidium iodide staining based flow cytometry; format: functional
MCF7 [15] = experiment: Synergistic antiproliferative activity against human MCF7 cells assessed as combination index at ED90 measured after 72 hrs in presence of docetaxel by celltiter-glo assay; format: functional; summary of the method: as §2
NCI-H1993 = experiment: Induction of apoptosis in human NCI-H1993 cells assessed as fold induction of capsase-3/7 activity measured after 24 to 48 hrs in presence of carboplatin by caspase-glo 3/7 assay; format: functional; details: time 24-48 hrs
NCI-H23 = experiment: Synergistic antiproliferative activity against human NCI-H23 cells assessed as combination index at ED90 measured after 72 hrs in presence of erlotinib by celltiter-glo assay; format: functional
[16] = Toxicity in human SK-OV-3 cells xenografted CB17/icr SCID mouse assessed as mortality at 60 to 120 mg/kg, po administered 3 times per week for 2 weeks starting 2 hrs post lapatinib treatment and measured during compound dosing; format: organism-based; details: in vivo, 336 h, dose 60-120 mg/kg
Summary of the method: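 SK-OV-3 cells in 50% Matrigel/PBS injected s.c. into flank of female C.B-17/ICR-scid mice; dosing began after 3 wk, randomized at mean tumour 0.13 cm³ (n = 5). Lapatinib 100 mg/kg p.o. in distilled water 5 d/wk for 2 wk; MK-2206 in 30% Captisol p.o. days 0, 2, 4, 7, 9, 11. Body weight and physical signs monitored.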

NCI-N87 [17] = experiment: Synergistic antiproliferative activity against lapatinib pretreated human NCI-N87 cells assessed as combination index at ED50 measured after 72 hrs by celltiter-glo assay; format: functional
HCC1954 [18] = experiment: Synergistic antiproliferative activity against human HCC1954 cells assessed as combination index at ED50 measured after 96 hrs in presence of lapatinib by celltiter-glo assay; format: functional
HCC1954 [19] = experiment: Synergistic antiproliferative activity against human HCC1954 cells assessed as combination index at ED90 measured after 72 hrs in presence of lapatinib by celltiter-glo assay; format: functional; summary of the method: as §2
NCI-H358 = experiment: Synergistic antiproliferative activity against human NCI-H358 cells assessed as combination index at ED50 measured after 72 hrs in presence of erlotinib by celltiter-glo assay; format: functional
NCI-H292 = experiment: Antitumor activity against human NCI-H292 cells xenografted in CD-1 mouse assessed as tumor growth suppression at 360 mg/kg, po administered once a week for 2 weeks and measured twice a week during compound dosing by caliper method; format: functional, organism-based
Summary of the method: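 Female CD1-nude mice carried s.c. NCI-H292 cells in Matrigel/PBS and were randomized at 0.2 cm³, n = 5. […] MK-2206 (30% Captisol) was given 2 h later at 120 mg/kg po on days 0, 2, 4, 7, 9, 11, or at 360 mg/kg on days 0 and 7. Control received vehicle. Caliper volume twice weekly.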

Cl.NC1(c2ccc(-c3nc4ccn5c(=O)[nH]nc5c4cc3-c3ccccc3)cc2)CCC1
inhibition [1]: Active | inhibition [2]: Active | CI75 (NCI-N87 [3]): 0.18 | CI50 (SK-BR-3 [4]): 0.18 | Activity (A2780 [5]): Dose-Dependent Effect | TGI (PC-3): Active | fold change (FC) (NCI-H1703): 1.5 | CI75 (NCI-N87 [6]): 0.18 | CI50 (MCF7 [7]): 0.7 | CI75 (HCC1954 [8]): 0.18 | CI75 (SK-OV-3 [9]): 0.13 | fold change (FC) (UMC-11): 1.1 | CI90 (SK-BR-3 [10]): 0.8 | inhibition [11]: Active | CI75 (SK-OV-3 [12]): 0.18 | inhibition [13]: Active | Activity (A2780 [14]): Dose-Dependent Effect | CI90 (MCF7 [15]): 0.3 | fold change (FC) (NCI-H1993): 1.2 | CI90 (NCI-H23): 0.68 | Activity [16]: Non-Toxic | CI50 (NCI-N87 [17]): 0.18 | CI50 (HCC1954 [18]): 0.18 | CI90 (HCC1954 [19]): 0.11 | CI50 (NCI-H358): 0.44 | Activity (NCI-H292): Active
